Rows were chosen to be rich in hits. Some 1.9% of all compounds tested hit in one or more screens of this group.
Rin1-Abl PPI inh = inhibitors of human Rin1-Abl protein interaction; P00519+Q13671; TR-FRET Rin1/Abl binding, biochemical; inhibition, % at 7.35 µM; actives 0.4% (n = 360,000); AID 588664; in the data active = inhibition above about 5%, passing the limit was not always enough
Target sequence (P00519 whole entry, looked up): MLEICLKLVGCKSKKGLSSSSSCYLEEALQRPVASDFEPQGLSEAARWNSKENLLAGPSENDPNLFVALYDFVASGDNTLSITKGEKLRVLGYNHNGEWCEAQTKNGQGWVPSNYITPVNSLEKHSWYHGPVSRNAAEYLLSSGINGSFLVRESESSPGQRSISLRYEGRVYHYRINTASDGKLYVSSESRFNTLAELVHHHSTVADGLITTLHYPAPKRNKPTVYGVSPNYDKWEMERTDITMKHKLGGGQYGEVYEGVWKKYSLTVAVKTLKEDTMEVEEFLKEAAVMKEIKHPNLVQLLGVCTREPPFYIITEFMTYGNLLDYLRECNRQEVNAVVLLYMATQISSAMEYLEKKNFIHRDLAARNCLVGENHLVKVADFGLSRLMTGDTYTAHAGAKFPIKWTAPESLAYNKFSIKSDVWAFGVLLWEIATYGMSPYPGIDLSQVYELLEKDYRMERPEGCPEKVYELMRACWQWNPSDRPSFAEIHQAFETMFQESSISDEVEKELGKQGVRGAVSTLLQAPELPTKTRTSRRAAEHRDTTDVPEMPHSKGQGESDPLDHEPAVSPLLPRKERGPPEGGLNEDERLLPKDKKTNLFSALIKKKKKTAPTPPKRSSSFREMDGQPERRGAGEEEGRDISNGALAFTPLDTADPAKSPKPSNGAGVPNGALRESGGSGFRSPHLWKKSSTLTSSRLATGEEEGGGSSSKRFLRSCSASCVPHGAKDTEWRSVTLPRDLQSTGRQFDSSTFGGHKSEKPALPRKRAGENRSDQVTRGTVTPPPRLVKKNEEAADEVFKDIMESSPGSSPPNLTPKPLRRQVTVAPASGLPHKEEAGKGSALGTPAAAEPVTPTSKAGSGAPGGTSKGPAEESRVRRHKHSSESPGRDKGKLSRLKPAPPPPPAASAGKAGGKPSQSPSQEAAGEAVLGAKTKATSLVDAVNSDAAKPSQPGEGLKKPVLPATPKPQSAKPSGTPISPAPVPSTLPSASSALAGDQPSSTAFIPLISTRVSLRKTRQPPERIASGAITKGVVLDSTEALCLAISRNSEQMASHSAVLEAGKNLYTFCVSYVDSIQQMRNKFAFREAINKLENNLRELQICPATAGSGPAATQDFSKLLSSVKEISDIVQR
Target sequence (Q13671 whole entry, looked up): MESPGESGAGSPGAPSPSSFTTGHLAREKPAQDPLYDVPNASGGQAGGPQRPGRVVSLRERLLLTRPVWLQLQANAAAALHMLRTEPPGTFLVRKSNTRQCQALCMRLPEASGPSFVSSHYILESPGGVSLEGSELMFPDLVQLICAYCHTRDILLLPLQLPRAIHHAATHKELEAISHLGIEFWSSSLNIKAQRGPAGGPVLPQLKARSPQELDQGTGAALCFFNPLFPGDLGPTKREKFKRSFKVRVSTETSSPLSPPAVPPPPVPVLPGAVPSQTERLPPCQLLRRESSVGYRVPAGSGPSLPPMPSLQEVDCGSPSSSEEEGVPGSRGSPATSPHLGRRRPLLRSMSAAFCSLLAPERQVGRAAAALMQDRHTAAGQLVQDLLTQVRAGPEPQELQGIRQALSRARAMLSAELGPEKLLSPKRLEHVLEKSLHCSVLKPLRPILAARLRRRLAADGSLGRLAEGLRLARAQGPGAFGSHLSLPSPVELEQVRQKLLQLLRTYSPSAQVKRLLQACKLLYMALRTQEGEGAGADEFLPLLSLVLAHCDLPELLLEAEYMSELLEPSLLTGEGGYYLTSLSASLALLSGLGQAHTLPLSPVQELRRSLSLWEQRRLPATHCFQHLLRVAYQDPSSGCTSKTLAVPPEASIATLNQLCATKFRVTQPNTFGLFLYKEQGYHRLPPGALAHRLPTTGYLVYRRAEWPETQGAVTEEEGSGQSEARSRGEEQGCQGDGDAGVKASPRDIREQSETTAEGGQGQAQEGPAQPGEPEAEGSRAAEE
SR-BI DiI inh = mouse SR-BI HDL lipid transfer inhibition | actives 0.96% (n = 320,000) | ldlA[mSR-BI] CHO cells, DiI-HDL uptake fluorescence, 3 h | inhibition, % at 12.5 µM | Q61009;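 active = mean replicate inhibition of at least 70% and a set share of replicates each scoring 70 or more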
SR-BI DiI-HDL act = SR-BI HDL lipid transfer activation; AID 504775; CHO ldlA[mSR-BI] cells, DiI-HDL uptake fluorescence, 3 h; 100 = double the neutral-control signal; activation, % at 12.5 µM; actives 0.096% (n = 320,000);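 active = mean replicate activation of at least 60% and every replicate at or above 60%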
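Material: SR-BI-overexpressing, LDLR-lacking CHO cells; schedule: compound exposure 3 h, 37 °C; reagent: DiI-labelled HDL at 10 µg/mL final; technique: bottom-read fluorescence, 550/595 nm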
GRK2 aptamer HTS = blocks RNA aptamer binding to human GRK2 | P25098 | bead flow cytometry, FAM-aptamer displacement from GRK2 | inhibition of aptamer binding, % at 10 µM | actives 0.59% (n = 330,000);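 active = inhibition of aptamer binding above 40%, roughly 3 SD of noise, on plates passing a quality check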;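 also: median bead fluorescence of bound FAM aptamer so fluorescent compounds give negative values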
A number is an active result.

Results for CC(C)C(=O)N1CCC1(C)C(=O)Nc1cc(-c2ccccc2)nn1C (centres undefined) ?
Rin1-Abl PPI inh: inactive

What do the screens show for `Cc1ccc(Cl)cc1Nc1nc(-c2sc(NC(=O)c3ccco3)nc2C)cs1`?
Rin1-Abl PPI inh: inactive; SR-BI DiI inh: inconclusive; SR-BI DiI-HDL act: inactive

Results for CC1=C(C(=O)N(C)C)CC(CC(=O)NC2CCCCC2)C(=O)N1Cc1ccc(F)cc1 (centres undefined) ?
Rin1-Abl PPI inh: inactive

Results for O=C(c1cccc(-n2cccc2)c1)N1CCN(S(=O)(=O)c2ccccc2)CC1 ?
Rin1-Abl PPI inh: inactive; SR-BI DiI inh: inactive; SR-BI DiI-HDL act: inactive; GRK2 aptamer HTS: 81.0

Results for COc1ccc(-c2cc(C(=O)Nc3c(C)n(C)n(-c4ccccc4)c3=O)c3ccccc3n2)cc1OC ?
Rin1-Abl PPI inh: inactive; SR-BI DiI inh: 92; SR-BI DiI-HDL act: inactive; GRK2 aptamer HTS: inactive

How did Nc1nc(=S)c2ncn([C@@H]3O[C@H](CO)[C@@H](O)[C@H]3O)c2[nH]1 do in these assays?
Rin1-Abl PPI inh: inactive; SR-BI DiI inh: inactive; SR-BI DiI-HDL act: inactive; GRK2 aptamer HTS: inactive

How did Cc1ccc(NC(=O)c2cc3cccc([N+](=O)[O-])c3[nH]2)cc1 do in these assays?
Rin1-Abl PPI inh: inactive; SR-BI DiI inh: 79; SR-BI DiI-HDL act: inactive; GRK2 aptamer HTS: inactive

Results for O=C(C1=C[C@@H](c2ccc(Br)cc2)C[C@@H](OCc2ccc(CO)cc2)O1)N1CCN(Cc2ccccc2)CC1 ?
Rin1-Abl PPI inh: inactive; SR-BI DiI inh: inactive; SR-BI DiI-HDL act: 62.8; GRK2 aptamer HTS: inactive

What do the screens show for `CCOc1ccccc1/C=C/c1onc(C)c1S(=O)(=O)N1CCC(C(=O)NC)CC1`?
Rin1-Abl PPI inh: inactive; SR-BI DiI inh: inconclusive; SR-BI DiI-HDL act: inactive; GRK2 aptamer HTS: inactive

What do the screens show for `Cc1c(NC(=O)c2cc(-c3ccccc3)nc3ccccc23)c(=O)n(-c2ccccc2)n1C`?
Rin1-Abl PPI inh: inactive; SR-BI DiI inh: 77; SR-BI DiI-HDL act: inactive; GRK2 aptamer HTS: inactive

What do the screens show for `CCOC(=O)c1c(NC(NC(C)=O)C(Cl)(Cl)Cl)sc2c1CCCC2` (centres undefined)?
Rin1-Abl PPI inh: inactive; SR-BI DiI inh: inactive; SR-BI DiI-HDL act: inactive; GRK2 aptamer HTS: 73.0

How did NS(=O)(=O)c1ccc(CCNC(=O)CN2CCN(Cc3cccc4ccccc34)CC2)cc1 do in these assays?
Rin1-Abl PPI inh: inactive; GRK2 aptamer HTS: inactive

How did CC1Sc2ccc(S(=O)(=O)CCC(=O)Nc3ccccc3Cl)cc2NC1=O (centres undefined) do in these assays?
Rin1-Abl PPI inh: inactive; SR-BI DiI inh: inactive; SR-BI DiI-HDL act: inactive; GRK2 aptamer HTS: inactive

How did CNC(=O)C[C@H]1C(=O)N(c2ccc(Br)cc2)C[C@@H]1C do in these assays?
Rin1-Abl PPI inh: inactive

How did Cc1cc(C)cc(NC(=O)CCn2c(=O)c3cccn3c3ccccc32)c1 do in these assays?
Rin1-Abl PPI inh: inactive; SR-BI DiI inh: 81; SR-BI DiI-HDL act: inactive; GRK2 aptamer HTS: inactive

Results for CCN(CC(=O)NC(C)(C)C)C(=O)CN1c2cccc3cccc(c23)S1(=O)=O ?
Rin1-Abl PPI inh: inactive; SR-BI DiI inh: inactive; SR-BI DiI-HDL act: inactive; GRK2 aptamer HTS: inactive

Results for c1ccc(CCCCc2ccncc2)cc1 ?
Rin1-Abl PPI inh: inactive; SR-BI DiI inh: inactive; SR-BI DiI-HDL act: inactive

Results for CCOC(=O)C1=C(C)N=c2sc(=Cc3cc(Cl)c(OCC(=O)O)c(Cl)c3)c(=O)n2C1c1cccc(OC)c1 (centres undefined) ?
Rin1-Abl PPI inh: inactive

How did COC(=O)C1=C(C)NC(C)=C(C(=O)OC)C1C(=O)OCC(=O)NC1CCCCC1C (centres undefined) do in these assays?
Rin1-Abl PPI inh: inactive

How did COCCn1c(=O)[nH]c2cc(C(=O)Nc3cc(OC)c(OC)c(OC)c3)ccc2c1=O do in these assays?
Rin1-Abl PPI inh: inactive; GRK2 aptamer HTS: inactive

How did Cc1cc(C)nc(NN2C(=O)/C(=C/c3ccc(O)cc3)SC2=S)n1 do in these assays?
Rin1-Abl PPI inh: inactive; SR-BI DiI inh: inactive; SR-BI DiI-HDL act: inactive; GRK2 aptamer HTS: 84

Results for CN(C(=O)c1ccc(NC(=O)Cc2cccc(NC(=O)C3CCN(C(=O)CCc4ccccc4)CC3)c2)cc1)C1CCCC1 ?
Rin1-Abl PPI inh: inactive; SR-BI DiI inh: 71.1; SR-BI DiI-HDL act: inactive; GRK2 aptamer HTS: inactive

Results for O=C(Nc1ccc(NC(=O)c2ccccc2Cl)cc1)c1cccnc1 ?
Rin1-Abl PPI inh: inactive; SR-BI DiI inh: inactive; SR-BI DiI-HDL act: inactive; GRK2 aptamer HTS: inactive

Results for CC(C)(C)c1nnc(N/N=C/c2cc(Br)ccc2O)n(N)c1=O ?
Rin1-Abl PPI inh: inactive; SR-BI DiI inh: 115.1; SR-BI DiI-HDL act: inactive; GRK2 aptamer HTS: inactive

Results for C/C(=N\NC(=O)c1cc2ccccc2cc1O)c1cccs1 ?
Rin1-Abl PPI inh: inactive; SR-BI DiI inh: inactive; SR-BI DiI-HDL act: inactive; GRK2 aptamer HTS: inactive

Results for OC[C@@H]1CN(CCN2CCOCC2)C[C@H](n2cnc3c(NC4CCC4)ncnc32)O1 ?
Rin1-Abl PPI inh: inactive

How did COc1ccc(-c2ccc(NCCC3=CCCCC3)nn2)cc1OC do in these assays?
Rin1-Abl PPI inh: inactive; SR-BI DiI inh: 75; SR-BI DiI-HDL act: inactive; GRK2 aptamer HTS: inactive

Results for COc1ccc(NC2CCCN(C(=O)c3cc4ncccn4n3)C2)cc1 (centres undefined) ?
Rin1-Abl PPI inh: inactive; SR-BI DiI inh: inactive; SR-BI DiI-HDL act: inactive; GRK2 aptamer HTS: inactive

How did COc1ccccc1/C=N/NC(=O)c1cccc(NC(=O)c2ccccc2Cl)c1 do in these assays?
Rin1-Abl PPI inh: inactive; SR-BI DiI inh: 77; SR-BI DiI-HDL act: inactive; GRK2 aptamer HTS: inactive

How did CC1(C(=O)NS(=O)(=O)c2ccccc2OC(F)(F)F)CCN1C(=O)Cc1ccccc1 (centres undefined) do in these assays?
Rin1-Abl PPI inh: inactive

Results for COc1ccc(/C(C)=N\Nc2nc(-c3ccccc3)cc(=O)[nH]2)cc1 ?
Rin1-Abl PPI inh: inactive; SR-BI DiI inh: 73; SR-BI DiI-HDL act: inactive; GRK2 aptamer HTS: inactive

What do the screens show for `Oc1ccc(C[C@H]2CNC(=S)N2CC2CCCN2C[C@H](Cc2ccccc2)N2C[C@H](Cc3ccc(O)cc3)N(CCc3ccccc3)C2=S)cc1` (some centres undefined)?
Rin1-Abl PPI inh: inactive; SR-BI DiI inh: inactive; SR-BI DiI-HDL act: 108

How did O=C(Cc1ccc(NC(=O)C2CCCN(C(=O)C3CCCC3)C2)cc1)Nc1cccc(C(=O)N2CCCC2)c1 (centres undefined) do in these assays?
Rin1-Abl PPI inh: inactive; SR-BI DiI inh: 75.2; SR-BI DiI-HDL act: inactive

How did COCCN1CCC(CO)C1 (centres undefined) do in these assays?
Rin1-Abl PPI inh: inactive; SR-BI DiI inh: inactive; SR-BI DiI-HDL act: inactive

Results for [O-][n+]1onc2c1CCc1c-2nc(-c2ccccc2)n1OCc1ccccc1 ?
Rin1-Abl PPI inh: inactive; SR-BI DiI inh: 80; SR-BI DiI-HDL act: inactive; GRK2 aptamer HTS: inactive

How did S=C(NNc1ccnc2cc(Cl)ccc12)Nc1ccccc1Cl do in these assays?
Rin1-Abl PPI inh: inactive; SR-BI DiI inh: 89; SR-BI DiI-HDL act: inactive; GRK2 aptamer HTS: inactive

What do the screens show for `Cc1ccc(-c2cc(C(=O)Nc3c(C)n(C)n(-c4ccccc4)c3=O)c3ccccc3n2)cc1`?
Rin1-Abl PPI inh: inactive; SR-BI DiI inh: 74; SR-BI DiI-HDL act: inactive; GRK2 aptamer HTS: inactive

How did CCOc1ccc(NC(=O)Cn2nnc(C(=O)NCCc3ccc(OC)c(OC)c3)c2N)cc1 do in these assays?
Rin1-Abl PPI inh: inactive; SR-BI DiI inh: 74.4; SR-BI DiI-HDL act: inactive; GRK2 aptamer HTS: inactive
